Measured values: ChEMBL document CHEMBL4813982, “Novel pyrazolo[4,3-d]pyrimidine microtubule targeting agents (MTAs): Synthesis, structure-activity relationship, in vitro and in vivo evaluation as antitumor agents” (Bioorg Med Chem Lett, 2021)

Tests used:
[1] = target: T1, Tubulin (Homo sapiens) (UniProt P68371+Q9H4B7+P0DPH7+P68366+Q13509+Q71U36+P04350+Q3ZCM7+P07437+P68363+Q9BQE3+Q6PEY2+Q13885+Q9BVA1+Q9BUF5); assay: Inhibition of [3H]colchicine binding to tubulin (unknown origin) at 0.5 uM relative to control; assay type: protein-complex assay
[2] = target: T1, Tubulin (Homo sapiens); assay: Inhibition of [3H]colchicine binding to tubulin (unknown origin) at 5 uM relative to control; assay type: protein-complex assay
[3] = Resistance ratio of IC50 for antiproliferative activity against human NCI/ADR-RES cells expressing Pgp to IC50 for antiproliferative activity against human OVCAR-8 cells; assay type: functional
Method in brief: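 Resistance ratio: IC50 in Pgp-overexpressing NCI/ADR-RES cells divided by IC50 in parental OVCAR-8 cells.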

[4] = test system: MCF7; assay: Antiproliferative activity against human MCF7 cells; assay type: functional, cell-based
[5] = test system: NCI/ADR-RES; assay: Antiproliferative activity against human NCI/ADR-RES cells overexpressing Pgp; assay type: functional, cell-based
[6] = test system: MCF7; assay: Antiproliferative activity against human MCF7 cells expressing TUBB3; assay type: functional, cell-based
[7] = test system: MCF7; assay: Potency index, ratio of EC50 of paclitaxel to EC50 of compound for antiproliferative activity against human MCF7 cells; assay type: functional
[8] = Resistance ratio of EC50 for antiproliferative activity against human MCF7 cells expressing TUBB3 to EC50 for antiproliferative activity against human MCF7 cells; assay type: functional
Method in brief: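 Resistance ratio: EC50 in MCF-7 cells overexpressing βIII-tubulin divided by EC50 in parental wild-type MCF-7 cells.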

[9] = target: Tubulin; assay: Inhibition of tubulin assembly (unknown origin); assay type: protein-complex assay, Homo sapiens
[10] = test system: MCF7; assay: Potency index, ratio of EC50 of paclitaxel to EC50 of compound for antiproliferative activity against human MCF7 cells expressing TUBB3; assay type: functional
[11] = test system: OVCAR-8; assay: Antiproliferative activity against human OVCAR-8 cells; assay type: functional, cell-based

Row | inhibition [1] | inhibition [2] | EC50 [4] | EC50 [6] | IC50 [9] | IC50 [11] | Compound | Ratio IC50 [3] | IC50 [5] | Ratio EC50 [7] | Ratio EC50 [8] | Ratio EC50 [10]
1 | 79% | 99% | – | – | – | – | COc1ccc(N(C)c2nc(C)nc3ccn(C)c23)cc1 | – | – | – | – | –
2 | – | 0% | – | – | – | – | COc1ccc(Nc2nc(C)nc3cc[nH]c23)cc1 | – | – | – | – | –
3 | 88% | 99% | 7.7 nM | 9.7 nM | 420 nM | 2 nM | CCOc1ccc(N(C)c2nc(Cl)nc3cnn(C)c23)cc1 | 2 | 4 nM | 25 | 1.3 | 220
